# pEC50: −log10 of the molar value.
# Experiments:
# Cavia porcellus [1] = species: Cavia porcellus; experiment: Intrinsic activity calculated as the ratio of the maximum response to the compound to the maximum response to isoprenaline.; format: functional
# Cavia porcellus [2] = species: Cavia porcellus; experiment: Positive inotropic effect in isolated left guinea pig atria.; format: functional; details: read-out: ED50 (the source's name)
# Procedure, shortened: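 Isolated left atria from guinea pigs of either sex (300–800 g), reserpine-pretreated (5 mg/kg ip) 24 h before death. Atria paced electrically at 2.5 Hz, 5 ms square pulses, voltage 50% above threshold; bath contained phentolamine 3.15×10^-4 mM. Isoprenaline dose-response curve run first to validate each preparation. Positive inotropy from dose-response curves; ED50 (mol·L⁻¹, dose giving 50% of maximum effect) by Ariens–Van Rossum method.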
Compound,Intrinsic activity (Cavia porcellus [1]),pEC50 (Cavia porcellus [2])
CC(C)NCC(O)c1ccc(O)c(O)c1 (configuration not stated) [ISOPROTERENOL],1,–
COc1cc(-c2cccnc2)cc2c1NC(=O)CC2,0.68,4.47
Oc1ccc2cccc(-c3cccnc3)c2n1,0.41,3.85
Oc1ccc2cc(-c3ccncc3)cc(Cl)c2n1,0.78,6.42
COc1cc(-c2ccncc2)cc2c1NC(=O)CC2,0.68,5.19
O=C1CCc2cc(-c3cccnc3)ccc2N1,0.67,5.89
Oc1ccc2cc(-c3ccccn3)cc(Cl)c2n1,0.75,5.69
O=C1CCc2cc(-c3ccncc3)ccc2N1,0.56,4.85
Oc1ccc2cc(-c3ccccn3)cc(O)c2n1,0.51,4.72
COc1cc(-c2ccncc2)cc2ccc(O)nc12,0.88,5.30
Oc1ccc2ccc(-c3cccnc3)cc2n1,0.67,5.08
Oc1ccc2cc(-c3ccncc3)ccc2n1,0.45,5.60
c1cncc(-c2ccc3nc(OCCN4CCOCC4)ccc3c2)c1,0.23,4.82
O=c1ccc2cc(-c3cccnc3)ccc2n1CCN1CCOCC1,0.58,4.66
Cc1cc(C)c(-c2ccc3nc(O)ccc3c2)c(C)n1,0.38,5.98
O=C1CCc2cc(-c3ccccn3)ccc2N1,0.29,5.59
COc1cc(-c2ccncc2)cc2c(C)cc(O)nc12,0.5,5.15
COc1cc(-c2cccnc2)cc2c(C)cc(O)nc12,0.81,4.80
Cc1[nH]c(=O)c(C#N)cc1-c1ccncc1 [MILRINONE],0.67,4.85
COc1cc(-c2ccccn2)cc2c1NC(=O)CC2,0.71,5.19
Oc1ccc2cc(-c3cccnc3)cc(O)c2n1,0.72,6.12
Cn1c(=O)ccc2cc(-c3cccnc3)ccc21,0.33,3.96
COc1cc(-c2ccccn2)cc2ccc(O)nc12,0.72,5.04
Oc1ccc2cc(-c3cccnc3)cc(Cl)c2n1,0.68,6.55
Oc1ccc2cc(-c3ccccn3)ccc2n1,0.67,4.82
Nc1cc(Cl)c2nc(O)ccc2c1,0.54,4.00
COc1cc(-c2cccnc2)cc2ccc(O)nc12,0.57,5.19
COc1cc(-c2ccccn2)cc2c(C)cc(O)nc12,0.74,5.31
Oc1ccc2cc(-c3cccnc3)ccc2n1,0.67,6.28

# Source: ChEMBL document CHEMBL1123379, “Cardiotonic agents. 2. Synthesis and structure-activity relationships in a new class of 6-, 7-, and 8-pyridyl-2(1H)-quinolone derivatives” (1986)
